Results published in ChEMBL document CHEMBL1806497, “Design, synthesis and evaluation of N-benzoylindazole derivatives and analogues as inhibitors of human neutrophil elastase” (Bioorg Med Chem, 2011).
Calls of active or inactive are those of the source. The rule behind the calls is not given here.

Key:
[1] = biological target: T1, Neutrophil elastase (Homo sapiens) (UniProt P08246); assay: Inhibition of human neutrophil elastase using N-methylsuccinyl-Ala-Ala-Pro-Val-7-amino-4-methyl-coumarin as substrate at < 55 uM measured every 30 secs for 10 mins by fluorescence microplate reader
T1 sequence (whole entry): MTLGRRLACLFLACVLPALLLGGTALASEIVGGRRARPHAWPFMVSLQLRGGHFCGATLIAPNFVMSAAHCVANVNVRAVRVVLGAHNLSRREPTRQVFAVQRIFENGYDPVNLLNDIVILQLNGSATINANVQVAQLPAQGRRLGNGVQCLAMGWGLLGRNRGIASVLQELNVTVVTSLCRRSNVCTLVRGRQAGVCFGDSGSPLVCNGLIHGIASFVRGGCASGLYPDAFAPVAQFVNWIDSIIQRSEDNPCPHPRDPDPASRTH
Summary of the method: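 20 mU/mL HNE in 200 mM Tris–HCl pH 7.5, 0.01% BSA, 0.05% Tween-20, 1% DMSO final, added to compound dilutions. Reaction started with 25 µM substrate, read every 30 s for 10 min at 25 °C (ex 355/em 460 nm). IC50 from % inhibition vs log concentration, at least six points; mean of ≥3 independent experiments.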

[2] = biological target: T2, Neutrophil elastase (Homo sapiens, UniProt P08246); assay: Inhibition of human neutrophil elastase using N-methylsuccinyl-Ala-Ala-Pro-Val-7-amino-4-methyl-coumarin as substrate measured every 30 secs for 10 mins by fluorescence microplate reader
T2 sequence (P08246 whole entry): T1 sequence (whole entry)

[3] = Inhibition of human pancreatic chymotrypsin using Suc-Ala-Ala-Pro-Phe-7-amino-4-methylcoumarin as substrate by spectrophotometric analysis
Summary of the method: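 30 nM chymotrypsin in 0.05 M Tris–HCl pH 8.0 with 100 µM substrate, 25 °C. Fluorescence read at ex 355/em 460 nm. IC50 from % inhibition vs log concentration, at least six points; mean of ≥3 experiments.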

[4] = biological target: Prothrombin (Homo sapiens, UniProt P00734); assay: Inhibition of human plasma thrombin benzoyl-Phe-Val-Arg-7-amino-4-methylcoumarin as substrate by spectrophotometric analysis
Summary of the method: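 Fluorescence read at ex 355/em 460 nm. IC50 from % inhibition vs log concentration, at least six points; mean of ≥3 experiments.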

[5] = biological target: Urokinase-type plasminogen activator (Homo sapiens, UniProt P00749); assay: Inhibition of human urine urokinase using benzyloxycarbonyl-Gly-Gly-Arg-7-amino-4-methylcoumarin as substrate by spectrophotometric analysis
Summary of the method: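 30 U/mL urokinase in 0.1 M Tris–HCl pH 8.0 with 30 µM substrate, 25 °C. Fluorescence read at ex 355/em 460 nm. IC50 from % inhibition vs log concentration, at least six points; mean of ≥3 experiments.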

[6] = biological target: T1, Neutrophil elastase (Homo sapiens); assay: Inhibition of human neutrophil elastase assessed as cleavage of substrate N-methylsuccinyl-Ala-Ala-Pro-Val-7-amino-4-methyl-coumarin at 600 nM measured upto 120 mins by fluorescence microplate reader
[7] = biological target: T1, Neutrophil elastase (Homo sapiens); assay: Inhibition of human neutrophil elastase assessed as cleavage of substrate N-methylsuccinyl-Ala-Ala-Pro-Val-7-amino-4-methyl-coumarin at 600 nM after 5 hrs by fluorescence microplate reader
Summary of the method: (§1)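 HNE incubated with compound at 600 nM; substrate cleavage followed fluorimetrically for the first 180 min and out to 10 h, with a vehicle control. More fluorogenic substrate added after the 10 h incubation to test residual enzyme activity.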

[8] = biological target: T1, Neutrophil elastase (Homo sapiens); assay: Inhibition of human neutrophil elastase assessed as cleavage of substrate N-methylsuccinyl-Ala-Ala-Pro-Val-7-amino-4-methyl-coumarin at 600 nM after 10 hrs by fluorescence microplate reader; summary of the method: as §1
[9] = biological target: T1, Neutrophil elastase (Homo sapiens); assay: Competitive inhibition of human neutrophil elastase assessed as hydrolysis of fluorogenic substrate N-methylsuccinyl-Ala-Ala-Pro-Val-7-amino-4-methyl-coumarin by Lineweaver-Burk plot analysis
Summary of the method: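 HNE kinetics with inhibitor at 0 and 40 nM over varied substrate concentrations; double-reciprocal Lineweaver–Burk plot, representative of three independent experiments.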

[10] = Stability of the compound in aqueous buffer pH 7.3 assessed as hydrolysis of the compound after 10 hrs by spectrophotometric analysis; type: physicochemical; details: pH 7.3, 10 h
Summary of the method: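 Compound at 20 µM in 0.05 M phosphate buffer pH 7.3, 25 °C. Absorbance spectra (230–330 nm) scanned repeatedly over time to follow spontaneous hydrolysis; scans representative of two independent experiments.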

[11] = biological target: T1, Neutrophil elastase (Homo sapiens); assay: Inhibition of human neutrophil elastase assessed as cleavage of substrate N-methylsuccinyl-Ala-Ala-Pro-Val-7-amino-4-methyl-coumarin at 600 nM measured upto 90 mins by fluorescence microplate reader; summary of the method: as §1

In the case of `CCOC(=O)c1nn(C(=O)c2cc(OC)c(OC)c(OC)c2)c2ccccc12`, the inhibition [1] is reported as “inactive”.

Work on `O=C(OCC(F)(F)F)c1nn(C(=O)c2ccccc2)c2ccccc12` yielded an IC50 [2] of 0.26 µM, an IC50 [3] of 0.0029 µM and an IC50 [4] of 6.7 µM. For the same compound, the IC50 [5] was 10 µM, the inhibition [6] was “Active” and the inhibition [7] was 50%. For the same compound, the inhibition [8] was “inactive”.

For `O=C(O)c1nn(C(=O)c2ccccc2)c2ccccc12`, the inhibition [1] was “inactive”.

With `CCOC(=O)c1nn(C(=O)Nc2cccc(OC)c2)c2ccccc12` the inhibition [1] was “inactive”.

In the case of `CCOC(=O)c1nn(C(=O)c2ccc([N+](=O)[O-])cc2)c2ccccc12`, the inhibition [1] is reported as “inactive”.

Work on `COC(=O)c1nn(C(=O)c2ccccc2)c2ccccc12` yielded an IC50 [2] of 0.089 µM, an IC50 [3] of 0.081 µM and an IC50 [4] of 14 µM. For the same compound, the IC50 [5] was 1.2 µM, the inhibition [9] was “Active” and the Stability [10] was “Unstable”. The inhibition [6] was “Active”, the inhibition [7] was 50% and the inhibition [8] was “inactive”.

With `Cc1ccc(S(=O)(=O)n2nc(C(=O)Nc3ccccc3)c3ccccc32)cc1` the inhibition [1] was “inactive”.

With `CCOC(=O)c1nn(C(=O)c2ccncc2)c2ccccc12` the inhibition [1] was “inactive”.

With `COC(=O)c1nn(C(=O)c2cccc(N)c2)c2ccccc12` the inhibition [1] was “inactive”.

For `O=C(Nc1ccccc1)c1nn(C(=O)c2ccc([N+](=O)[O-])cc2)c2ccccc12`, the inhibition [1] was “inactive”.

In the case of `CC(C)OC(=O)c1nn(C(=O)c2ccccc2)c2ccccc12`, the IC50 [2] is reported as 0.24 µM, the IC50 [3] is reported as 0.047 µM and the IC50 [4] is reported as 7.8 µM. For the same compound, the IC50 [5] was 6.3 µM, the inhibition [6] was “Active” and the inhibition [7] was 50%. For the same compound, the inhibition [8] was “inactive”.

For `CCOC(=O)c1nn(C(=O)C2CCCCC2)c2ccccc12`, the inhibition [1] was “inactive”.

With `O=C(Nc1ccccc1)c1nn(Cc2ccc(Cl)cc2)c2ccccc12` the inhibition [1] was “inactive”.

For `CCOC(=O)c1nn(C(=O)Nc2ccc(Cl)cc2)c2ccccc12`, the inhibition [1] was “inactive”.

In the case of `COC(=O)c1nn(C(=O)c2ccsc2)c2ccccc12`, the IC50 [2] is reported as 0.31 µM, the IC50 [3] is reported as 0.26 µM and the IC50 [5] is reported as 12 µM. For the same compound, the inhibition [6] was “Active”, the inhibition [7] was 50% and the inhibition [8] was “inactive”.

In the case of `O=C(Nc1ccccc1)c1nn(S(=O)(=O)c2ccc(Cl)cc2)c2ccccc12`, the inhibition [1] is reported as “inactive”.

For `CCOC(=O)c1nn(C(=O)c2ccccc2Cl)c2ccccc12`, the inhibition [1] was “inactive”.

In the case of `CCOC(=O)c1nn(C(=O)c2cccc([N+](=O)[O-])c2)c2ccccc12`, the inhibition [1] is reported as “inactive”.

For `CCOC(=O)c1nn(CC(=O)c2ccccc2)c2ccccc12`, the inhibition [1] was “inactive”.

In the case of `COC(=O)c1nn(C(=O)c2cccc(C)c2)c2ccccc12`, the IC50 [2] is reported as 0.13 µM, the IC50 [3] is reported as 0.03 µM and the IC50 [4] is reported as 5.1 µM. For the same compound, the IC50 [5] was 0.87 µM, the inhibition [9] was “Active” and the inhibition [6] was “Active”. For the same compound, the inhibition [8] was “inactive”.

In the case of `COc1cccc(C(=O)n2nc(C)c3ccccc32)c1`, the inhibition [1] is reported as “inactive”.

With `O=C(Nc1ccccc1)c1nn(-c2ccc(Cl)cc2)c2ccccc12` the inhibition [1] was “inactive”.

With `CCOC(=O)c1nn(C(=O)c2cccc3ccccc23)c2ccccc12` the inhibition [1] was “inactive”.

In the case of `CCOC(=O)c1nn(C(=O)c2cccc(C(F)(F)F)c2)c2ccccc12`, the inhibition [1] is reported as “inactive”.

For `O=C(Nc1ccccc1)c1nn(C(=O)c2ccncc2)c2ccccc12`, the inhibition [1] was “inactive”.

For `CCCC(=O)n1nc(C(=O)OCC)c2ccccc21`, the IC50 [2] was 0.18 µM, the IC50 [3] was 0.43 µM and the IC50 [4] was 5.2 µM. For the same compound, the IC50 [5] was 14 µM, the inhibition [11] was “Active” and the inhibition [7] was “inactive”. The inhibition [8] was “inactive”.

With `O=C(Nc1ccccc1)c1nn(C(=O)c2ccccc2Cl)c2ccccc12` the inhibition [1] was “inactive”.
